Laboratory results reported in ChEMBL document CHEMBL1148915, “Steroids and sesquiterpenoids from the soft corals Dendronephthya gigantea and Lemnalia cervicorni” (2004).

How the values were obtained:
HT-29 = test: Cytotoxicity against human HT29 cells; assay type: functional; details: read-out: ED50 (the source's name)
Procedure, shortened: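 HT-29 human colon adenocarcinoma cells obtained from ATCC; in vitro cytotoxicity assay run by a previously described procedure; value given as ED50 in µM; mithramycin run as positive control.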

P388 = test: Cytotoxicity against mouse P388 cells; assay type: functional; details: read-out: ED50 (the source's name)
Procedure, shortened: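 P-388 mouse lymphocytic leukemia cells supplied by an academic lab (Purdue); in vitro cytotoxicity assay run by a previously described procedure; ED50 reported in µM; mithramycin included as positive control.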

Row | Compound | EC50 (HT-29) | EC50 (P388)
1 | CC(C)C/C=C/[C@@H](C)[C@H]1CC[C@H]2[C@@H]3CCC4=CC(=O)C=C[C@]4(C)[C@H]3CC[C@]12C [DENDRONESTERONE C] | > 100 µM | > 100 µM
2 | C=C1[C@H](O)C[C@@H]2[C@@H]3[C@H](C(C)C)CC[C@@]2(C)[C@@H]13 [LEMNALOL] | 10.5 µM | 16.3 µM
3 | C=C1C[C@H](O)[C@@H]2[C@@H]3[C@H](C(C)C)CC[C@@]2(C)[C@@H]13 [CERVICOL] | > 50 µM | > 50 µM
4 | CO[C@H](C(=O)[C@@H](O)[C@@H](C)O)[C@@H]1Cc2cc3cc(O[C@H]4C[C@@H](O[C@@H]5C[C@@H](O)[C@H](O)[C@@H](C)O5)[C@H](O)[C@@H](C)O4)c(C)c(O)c3c(O)c2C(=O)[C@H]1O[C@H]1C[C@@H](O[C@@H]2C[C@@H](O)[C@@H](O[C@@H]3C[C@](C)(O)[C@H](O)[C@@H](C)O3)[C@@H](C)O2)[C@H](O)[C@@H](C)O1 [PLICAMYCIN] | 0.21 µM | 0.15 µM
5 | CC(C)CCC(=O)[C@@H](C)[C@H]1CC[C@H]2[C@@H]3CC[C@H]4CC(=O)C=C[C@]4(C)[C@H]3CC[C@]12C | 9.03 µM | 8.93 µM
6 | CC(C)C/C=C/[C@@H](C)[C@H]1CC[C@H]2[C@@H]3CC[C@H]4CC(=O)C=C[C@]4(C)[C@H]3CC[C@]12C [DENDRONESTERONE A] | > 100 µM | 9.84 µM
7 | CC1=CC(=O)[C@@H]2[C@@H]3[C@H](C(C)C)CC[C@@]2(C)[C@@H]13 | > 50 µM | > 50 µM
8 | C=C(CC[C@@H](C)[C@H]1CC[C@H]2[C@@H]3CC[C@H]4CC(=O)C=C[C@]4(C)[C@H]3CC[C@]12C)C(C)C [DENDRONESTERONE B] | > 100 µM | > 100 µM
9 | CC1=C[C@H](O)[C@@H]2[C@@H]3[C@H](C(C)C)CC[C@@]2(C)[C@@H]13 [ISOLEMNALOL] | > 50 µM | > 50 µM
